Where no end group is shown, it is not given here. [ ]: non-standard residue; d: D form. Met(O) = CS(=O)CC[C@H](N)C(=O)O
Experiments:
[1] = target: human KCa1.1 channel (HSlo) (Homo sapiens, UniProt Q12791); test: Whole-cell patch clamp inhibition of cloned human KCa1.1; assay type: cell-based; details: read-out: inhibition of outward current
Summary of the method: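 Whole-cell clamp of HEK293 stably expressing N-terminal Flag-tagged human HSlo. Pipette: KCl/EGTA/Hepes-KOH pH 7.2, 0.5 μM free Ca2+. Bath: NaCl-based pH 7.4. Steps from −80 mV to +100 mV (+10 mV, 100 ms), 5 kHz filter, P/5 leak correction, paxilline-resistant current subtracted. Toxin (50 nM) gravity-perfused; −80→+50 mV pulses every 10 s tracked onset/washout. KI from one-site fit; Kd from kinetic ratio.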

[2] = Biological activity of deprotected IbTx-D19C; details: after selective thiol deprotection using AgBF4; methionine sulfoxide (Met^29)
KCa1.1 = KCa1.1 (UniProt Q12791); details: cited from earlier work
Chain of KCa1.1 (Q12791 whole entry): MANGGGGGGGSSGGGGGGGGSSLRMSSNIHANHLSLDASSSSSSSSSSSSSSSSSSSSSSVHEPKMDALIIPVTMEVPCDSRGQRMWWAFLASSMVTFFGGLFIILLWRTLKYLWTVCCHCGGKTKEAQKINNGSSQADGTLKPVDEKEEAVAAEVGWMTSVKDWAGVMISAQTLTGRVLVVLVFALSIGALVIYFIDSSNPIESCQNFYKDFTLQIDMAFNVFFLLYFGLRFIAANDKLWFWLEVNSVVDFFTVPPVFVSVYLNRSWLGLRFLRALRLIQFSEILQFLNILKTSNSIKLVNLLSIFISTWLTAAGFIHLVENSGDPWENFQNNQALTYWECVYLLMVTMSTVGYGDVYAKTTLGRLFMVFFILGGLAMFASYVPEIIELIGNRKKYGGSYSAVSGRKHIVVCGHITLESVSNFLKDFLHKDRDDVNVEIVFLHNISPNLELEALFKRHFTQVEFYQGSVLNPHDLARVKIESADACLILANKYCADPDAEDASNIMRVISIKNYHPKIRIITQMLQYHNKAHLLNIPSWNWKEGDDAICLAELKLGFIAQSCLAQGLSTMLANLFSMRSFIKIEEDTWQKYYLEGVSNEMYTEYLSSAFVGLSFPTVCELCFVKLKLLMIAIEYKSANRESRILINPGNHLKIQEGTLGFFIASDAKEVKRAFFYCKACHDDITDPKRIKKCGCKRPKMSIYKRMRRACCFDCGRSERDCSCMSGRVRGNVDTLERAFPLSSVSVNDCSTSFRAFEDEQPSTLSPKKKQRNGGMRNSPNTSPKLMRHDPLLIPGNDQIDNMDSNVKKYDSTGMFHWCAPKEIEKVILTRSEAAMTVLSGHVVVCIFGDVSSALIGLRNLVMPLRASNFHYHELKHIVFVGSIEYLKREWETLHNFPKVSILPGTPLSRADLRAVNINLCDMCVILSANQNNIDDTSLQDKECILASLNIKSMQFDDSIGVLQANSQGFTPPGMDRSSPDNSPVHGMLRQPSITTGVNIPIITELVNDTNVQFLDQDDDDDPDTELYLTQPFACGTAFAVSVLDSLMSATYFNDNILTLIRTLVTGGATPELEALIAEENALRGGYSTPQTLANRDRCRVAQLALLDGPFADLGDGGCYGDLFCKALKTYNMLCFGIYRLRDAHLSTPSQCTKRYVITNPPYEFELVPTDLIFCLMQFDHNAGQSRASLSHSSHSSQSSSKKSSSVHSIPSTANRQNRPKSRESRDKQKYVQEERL

Chain of iberiotoxin (P24663 whole entry): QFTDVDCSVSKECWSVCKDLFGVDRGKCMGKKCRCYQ
Chain of human KCa1.1 channel (HSlo) (Q12791 whole entry, the tested form may be a part): as the sequence (Q12791 whole entry) above

CC(C)(O)[C@H]1O[C@H]2CC[C@@]3(C)[C@@](O)(CC[C@H]4Cc5c([nH]c6ccccc56)[C@@]43C)C2=CC1=O [Paxilline]
inhibition at 1 µM [1]: > 95%

IbTx-D19C: biologically inactive form of IbTx-D19C from AgBF4 deprotection of IbTx-D19C-Acm (QFTDVDCSVSKECWSVCKCLFGVDRGKC[Met(O)]GKKCRCYQ; ends and bridges not checked; UniProt P24663 1-37, looked up, variant D19C)
biological activity [2]: biologically inactive

iberiotoxin (from UniProt P24663)
Kd (KCa1.1): < 1 nM

— publication PMC2998342 (Peptides, 2009)
